This passage reports yeast fitness results from the RNAGym collection of RNA variant scans (doi:10.1126/science.aae0568).

This sample holds only a part of the variants without activity.

First the molecules themselves.
B1: tRNA (parent)
chain: GUUCCGUUGGCGUAAUGGUAACGCGUCUCCCUCCUAAGGAGAAGACUGCGGGUUCGAGUCCCGUACGGAACG

Variants of B1 are the subject of the data set. As to the kind of experiment: yeast fitness relative to wild type (ratio to wild type); higher = fitter; tRNA-Arg(CCU), competitive growth, 37 C, YPD. A digest of the protocol: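 Variants of the tRNA-Arg(CCU) gene, chemically synthesised with a 3% per-site mutation rate at 69 sites, were placed at the native genomic locus in Saccharomyces cerevisiae. The pooled strains were competed in YPD at 37°C for 24 hours in six parallel replicates. Gene amplicons from the start population and from each end population were read by 100-nucleotide paired-end sequencing. Darwinian fitness relative to wild type came from changes in genotype frequencies; genotypes needed ≥ 100 starting reads, and estimates < 0.5 were set to 0.5.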
On to C11A U13C C27A G63A, for which the yeast fitness is at most 0.5. Then C11G A14C A37C G44C, with at most 0.5; and C11A U26C C29G C31U G52C C55A U59G, with at most 0.5; and C11A G51A A65U, with at most 0.5. Then C11G A15G U26A U32A G38A A40C, with 0.546. Then C11A U47C C62A, with at most 0.5; and C11A U16C U32G C49G C55A, with 0.546. On to C11A U28G C34U, for which the yeast fitness is at most 0.5. Then C11A U16G C33U, with at most 0.5; and C11A G25C C29U A43U A65C A70U, with at most 0.5; and C11A U13A A20U, with at most 0.5.

As to C11A U13G C55A, the yeast fitness amounted to 0.659.

With C11G A15G C33G G52C A69C, the yeast fitness was at most 0.5. Then C11A U13A A42U G50A C55A, with at most 0.5; and C11G A14C C30U G67U, with at most 0.5; and C11A U35A, with 0.535.

Regarding C11A G58A G68U, the yeast fitness is at most 0.5.

Regarding C11A G58A G68A, the yeast fitness was found to be 0.621.

As for C11A U19G A36G U54C A69C, the yeast fitness was 0.54. Then C11A U54A, with 0.602; and C11A U54C, with 0.596; and C11A G50C C60U A70C, with at most 0.5.

Turning to C11A G38A A40U G50C C60G A70G, the yeast fitness is at most 0.5. Then C11G A14G A37G G44A C60A C62U U64C G68A A69C, with at most 0.5; and C11A U32A C33U G68C, with at most 0.5. Regarding C11G A15U C55U, the yeast fitness was at most 0.5. With C11A G25C U28A A40U, the yeast fitness came out at 0.752. Then C11G A15U C24G A40G C61A, with at most 0.5. Then C11G A15G U54G, with at most 0.5; and C11A G25C G44A A57G, with at most 0.5; and C11A U26A, with 0.687. For C11G A15G U28G C29U C33G C46G A57C, the yeast fitness is at most 0.5. Then C11G A14G G18C A20U C33U C62U G63A, with at most 0.5. Consider C11A U13A C29A G48A C66U, for which the yeast fitness is at most 0.5. Then C11A U19A C55A C61U, with 0.605; and C11A U19A G52A, with at most 0.5; and C11G A14C C30G A45G A57G, with at most 0.5. Then C11A U35A G52A, with at most 0.5; and C11A U13C C27A C60G A65G, with at most 0.5. Turning to C11G A14G G63A C66U, the yeast fitness is at most 0.5. In the case of C11A U35A U53A, the yeast fitness was at most 0.5. Then C11A U32A C33U C66A, with at most 0.5; and C11G A14U C24A A57C, with 0.572; and C11A U28C C46A C55U C61U, with at most 0.5. Then C11A U19A C29A U32A U54C C55G C60G, with at most 0.5; and C11A U16C C34G A65G G67A, with at most 0.5.

With C11A U28G C34U G67A, the yeast fitness was at most 0.5. Then C11G A14G A21U A40U U54A C55U, with at most 0.5; and C11A U16C U32G C49G C55A C66G A70C, with at most 0.5; and C11G A14G G48A C55U A65C, with 0.759. Then C11G A15U C22U A42G C66U, with at most 0.5; and C11A U16C U32G C49U G56A A65C, with at most 0.5; and C11A U16C G18C A45C A57C C62U, with at most 0.5.

With C11G A15C C34U G48A C55U, the yeast fitness is 0.759.

C11G A14U A43U G52A G68C A69G: the yeast fitness was 0.636. Then C11A U53G, with 0.577; and C11G A15U C24G A40G A42U, with at most 0.5; and C11A U13A A14U G23C A69U, with at most 0.5.

Take C11A G41A A57C: the yeast fitness was at most 0.5. Then C11A U19A C27U A42U A45C C55U A69C, with at most 0.5; and C11G A15C C29U G41C G52A, with at most 0.5; and C11A U16C U32G A36G C49G C55A, with 0.53. Turning to C11G A15G A45C C46A A65C, the yeast fitness is at most 0.5.

As to C11G A14C G18C C29G C49U A65C, the yeast fitness was at most 0.5.

As to C11A U16C U32G U64G, the yeast fitness was at most 0.5. Then C11A U13A A42U C55A, with at most 0.5.

With C11A G25C U26C C29U A65C A70U, the yeast fitness was 0.558. Then C11A U32G C61A, with 0.58; and C11A G51A U59A, with at most 0.5; and C11A G25C C29U C49U, with at most 0.5.

On to C11A U19G A36G U53C U54C A69C, for which the yeast fitness was at most 0.5. As to C11A U47C G52C, the yeast fitness is at most 0.5. Then C11A U16C G18C A45C A57U U59C, with at most 0.5; and C11G A15U C34A A42C G48A, with 0.619. Regarding C11G A15G C33G A37G, the yeast fitness was at most 0.5. Then C11A G67A, with 0.555; and C11A G67C, with 0.574; and C11G A14U C24A C60A, with at most 0.5. Then C11A U13G C27G, with at most 0.5; and C11A U16C U32G, with 0.523; and C11A U19C A21U A43U G58C C60A C66U, with 0.531.

As to C11A G52A C62U, the yeast fitness is at most 0.5. Then C11A U13A C31G, with 0.608; and C11A U16A, with 0.58.
